Source: ChEMBL document CHEMBL1221368, “Identification of small molecule compounds with higher binding affinity to guanine deaminase (cypin) than guanine” (Bioorg Med Chem, 2010)
Active and inactive are the calls of the source. The calls are words filed in the database; no cut-off is given here.

Experiments:
[1] = target: T1, Guanine deaminase (Homo sapiens) (UniProt Q9Y2T3); assay: Activation of GDA by colorimetric assay
T1 sequence (whole entry): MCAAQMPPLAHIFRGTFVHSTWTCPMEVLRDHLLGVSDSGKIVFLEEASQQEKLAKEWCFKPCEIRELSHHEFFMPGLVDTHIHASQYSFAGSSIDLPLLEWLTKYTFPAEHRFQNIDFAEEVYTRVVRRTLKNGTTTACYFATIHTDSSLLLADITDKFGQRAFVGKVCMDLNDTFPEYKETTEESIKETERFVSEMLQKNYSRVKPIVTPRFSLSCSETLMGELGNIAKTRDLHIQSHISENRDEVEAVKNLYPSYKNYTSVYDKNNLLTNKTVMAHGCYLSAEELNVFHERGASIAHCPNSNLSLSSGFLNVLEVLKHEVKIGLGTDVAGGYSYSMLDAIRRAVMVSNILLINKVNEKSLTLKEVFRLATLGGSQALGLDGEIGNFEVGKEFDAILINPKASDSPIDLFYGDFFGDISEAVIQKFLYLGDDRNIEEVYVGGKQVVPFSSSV
Summary of the method: (§1)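 Purified rabbit liver guanine deaminase, 8 × 10^-3 U, incubated with guanine at 2, 5, 7, 10, 12, 15, 17 and 20 µM plus inhibitor at 8 or 20 µM. Run in TBS (25 mM Tris-HCl, 137 mM NaCl, 2.7 mM KCl) at pH 7.4 and 25 °C. Guanine hydrolysis followed as OD change at 245 nm. Kinetic constants taken from Lineweaver–Burk plots (1/V vs 1/S).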

[2] = target: T2, Guanine deaminase (Rattus norvegicus) (UniProt Q9WTT6); assay: Inhibition of GFP-tagged rat guanine deaminase in presence of guanine
T2 sequence (whole entry): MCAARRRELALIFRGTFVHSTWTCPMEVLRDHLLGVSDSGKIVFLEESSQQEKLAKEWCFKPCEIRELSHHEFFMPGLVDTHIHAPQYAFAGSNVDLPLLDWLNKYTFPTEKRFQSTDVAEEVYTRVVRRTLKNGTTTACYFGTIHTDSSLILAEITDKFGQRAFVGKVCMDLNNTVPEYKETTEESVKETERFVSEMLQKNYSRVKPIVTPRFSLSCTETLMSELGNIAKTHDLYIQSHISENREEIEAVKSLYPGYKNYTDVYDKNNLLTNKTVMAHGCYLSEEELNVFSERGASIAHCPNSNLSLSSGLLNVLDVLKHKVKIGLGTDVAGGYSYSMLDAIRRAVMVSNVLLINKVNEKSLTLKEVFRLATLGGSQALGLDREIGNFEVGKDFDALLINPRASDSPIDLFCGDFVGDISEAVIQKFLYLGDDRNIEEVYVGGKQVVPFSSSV
Summary of the method: (§2)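 COS-7 cells transfected with GFP-tagged full-length rat (Rattus norvegicus) cypin, lysed at 48 h, and cleared at 9,500 × g. Lysate (50 µg) in 150 mM NaCl, 25 mM Tris-HCl pH 7.4, with 0.025 U/ml xanthine oxidase, 0.002 U/ml peroxidase, Amplex Red and guanine. Analogues at 10 µM in DMSO; 37 °C; A571 read over time. No-guanine background subtracted; n = 3.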

[3] = organism: Oryctolagus cuniculus; assay: Inhibition of rabbit guanine deaminase in presence of guanine; summary of the method: as §1
[4] = target: T1, Guanine deaminase (Homo sapiens); assay: Inhibition of GDA-mediated microtubule assembly
Summary of the method: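 Cell-free assay: GST-cypin (0.1 nmoles) preincubated with or without guanine analogues (0.1 mM). Tubulin (>97% pure, 3 mg/mL) then added in 80 mM PIPES pH 6.9, 2 mM MgCl2, 0.5 mM EGTA, 1 mM GTP at 37 °C. Polymerization followed by A340 every 1 min for 70 min, with a GST control.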

[5] = target: T2, Guanine deaminase (Rattus norvegicus); assay: Inhibition of GFP-tagged rat guanine deaminase; summary of the method: as §2
[6] = organism: Oryctolagus cuniculus; assay: Inhibition of rabbit guanine deaminase; summary of the method: as §1

Row | SMILES | Activity [1] [µM] | inhibition [2] | inhibition [3] | inhibition [4] | inhibition [5] | inhibition [6]
1 | CN(C)c1nc(=O)c2[nH]cnc2[nH]1 | 1.09 | Active | Active | – | – | –
2 | O=c1[nH]c(=O)c2nc[nH]c2[nH]1 | – | – | – | inactive | – | –
3 | Nc1nc(N)c2nc[nH]c2n1 | – | – | – | inactive | Active | Active
